Blank lines part the entries; values can stand above or below the molecule they belong to.
Assays:
[1] = molecular target: Histone deacetylase (HDAC1 and HDAC2) (Homo sapiens, UniProt Q13547+Q92769); test: Inhibition of HDAC1/2 from human HeLa cells nuclear extract by cell free fluorimetric assay; type: cell-based
SK-MES-1 = test: Cytotoxicity against human SKMES1 cells after 72 hrs by trypan blue exclusion assay; type: functional, cell-based; details: SK-MES-1, 72 h
DU-145 = test: Cytotoxicity against human DU145 cells after 72 hrs by trypan blue exclusion assay; type: functional, cell-based; details: DU-145, 72 h
Outline: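 DU-145 prostate cancer cells kept in recommended complete medium at 37 °C, 5% CO₂, passaged 24 h before dosing. Compounds taken from 10 mM DMSO stocks and diluted in DMSO plus fresh medium, final DMSO 0.1%; control wells got fresh medium only. Viability read by trypan blue staining after 72 h. EC₅₀ = concentration giving 50% loss of viability, from duplicate of four simultaneous experiments.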

[2] = Cytotoxicity against human primary lung fibroblasts after 72 hrs by trypan blue exclusion assay; type: ADME, cell-based; details: Fibroblast
HMEC = test: Cytotoxicity against HMEC after 72 hrs by trypan blue exclusion assay; type: ADME, cell-based; details: Homo sapiens
NCI-H69 = test: Cytotoxicity against human NCI-H69 cells after 72 hrs by trypan blue exclusion assay; type: functional, cell-based; details: NCI-H69, 72 h
Histone deacetylase 8 = molecular target: T1, Histone deacetylase 8 (Homo sapiens, UniProt Q9BY41); test: Inhibition of HDAC8 from human HeLa cells nuclear extract by cell free fluorimetric assay
T1 sequence (Q9BY41 whole entry): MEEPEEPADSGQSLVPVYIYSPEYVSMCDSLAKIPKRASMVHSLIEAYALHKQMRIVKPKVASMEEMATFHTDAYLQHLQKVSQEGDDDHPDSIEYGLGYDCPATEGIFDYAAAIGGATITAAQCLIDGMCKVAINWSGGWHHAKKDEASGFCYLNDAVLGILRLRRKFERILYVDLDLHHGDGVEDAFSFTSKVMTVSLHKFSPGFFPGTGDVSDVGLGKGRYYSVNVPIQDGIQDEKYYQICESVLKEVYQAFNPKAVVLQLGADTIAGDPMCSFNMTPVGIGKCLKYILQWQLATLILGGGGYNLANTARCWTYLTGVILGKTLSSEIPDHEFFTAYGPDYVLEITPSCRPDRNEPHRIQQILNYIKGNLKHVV

Compound: CC[C@H]1OC(=O)[C@H](C)[C@@H](O)[C@H](C)[C@@H](O[C@@H]2O[C@H](C)C[C@H](N(C)Cc3ccc(-c4cn(CCCCCC(=O)NO)nn4)cc3)[C@H]2O)[C@](C)(OC)C[C@@H](C)C(=O)[C@H](C)[C@@H](O)[C@]1(C)O
IC50 [1]: 0.0443 µM
EC50 (SK-MES-1): 1.95 µM
EC50 (DU-145): 3.29 µM
EC50 [2]: > 10 µM
EC50 (HMEC): > 10 µM
EC50 (NCI-H69): 1.92 µM

Compound: O=C(CCCCCCC(=O)Nc1ccccc1)NO [VORINOSTAT]
EC50 (DU-145): 2.12 µM

Compound: CC[C@H]1OC(=O)[C@H](C)[C@@H](O[C@H]2C[C@@](C)(OC)[C@@H](O)[C@H](C)O2)[C@H](C)[C@@H](O[C@@H]2O[C@H](C)C[C@H](N(C)Cc3ccc(-c4cn(CCCCCC(=O)NO)nn4)cc3)[C@H]2O)[C@](C)(O)C[C@@H](C)CN(C)[C@H](C)[C@@H](O)[C@]1(C)O
IC50 [1]: 0.0916 µM
EC50 (SK-MES-1): 1.79 µM
EC50 (DU-145): 1.45 µM
IC50 (Histone deacetylase 8): 4.73 µM
EC50 [2]: > 10 µM
EC50 (HMEC): > 10 µM
EC50 (NCI-H69): 1.92 µM

Compound: CC[C@H]1OC(=O)[C@H](C)[C@@H](O[C@H]2C[C@@](C)(OC)[C@@H](O)[C@H](C)O2)[C@H](C)[C@@H](O[C@@H]2O[C@H](C)C[C@H](N(C)Cc3ccc(-c4cn(CCCCCCCC(=O)NO)nn4)cc3)[C@H]2O)[C@](C)(O)C[C@@H](C)CN(C)[C@H](C)[C@@H](O)[C@]1(C)O
IC50 [1]: 0.0589 µM
EC50 (SK-MES-1): 4.89 µM
EC50 (DU-145): 5.89 µM
IC50 (Histone deacetylase 8): 7.13 µM
EC50 [2]: > 10 µM
EC50 (HMEC): > 10 µM
EC50 (NCI-H69): 4.56 µM

Compound: CC[C@H]1OC(=O)[C@H](C)[C@@H](O[C@H]2C[C@@](C)(OC)[C@@H](O)[C@H](C)O2)[C@H](C)[C@@H](O[C@@H]2O[C@H](C)C[C@H](N(C)Cc3ccc(-c4cn(CCCCCCCCCC(=O)NO)nn4)cc3)[C@H]2O)[C@](C)(O)C[C@@H](C)CN(C)[C@H](C)[C@@H](O)[C@]1(C)O
IC50 [1]: 0.2267 µM

Compound: CC[C@H]1OC(=O)[C@H](C)[C@@H](O)[C@H](C)[C@@H](O[C@@H]2O[C@H](C)C[C@H](N(C)Cc3ccc(NC(=O)CCCCCCC(=O)NO)cc3)[C@H]2O)[C@](C)(O)C[C@@H](C)CN(C)[C@H](C)[C@@H](O)[C@]1(C)O [DESCLASINOSE AZITHROMYCINARYLALKYL HYDROXAMATE]
IC50 [1]: 0.1098 µM
EC50 (DU-145): < 25 µM

Compound: CC[C@H]1OC(=O)[C@H](C)[C@@H](O)[C@H](C)[C@@H](O[C@@H]2O[C@H](C)C[C@H](N(C)Cc3ccc(-c4cn(CCCCCC(=O)NO)nn4)cc3)[C@H]2O)[C@](C)(O)C[C@@H](C)CN(C)[C@H](C)[C@@H](O)[C@]1(C)O
IC50 [1]: 0.0888 µM
EC50 (SK-MES-1): 1.68 µM
EC50 (DU-145): 1.24 µM
IC50 (Histone deacetylase 8): 3.74 µM
EC50 [2]: > 10 µM
EC50 (HMEC): > 10 µM
EC50 (NCI-H69): 1.77 µM

Compound: CC[C@H]1OC(=O)[C@H](C)[C@@H](O[C@H]2C[C@@](C)(OC)[C@@H](O)[C@H](C)O2)[C@H](C)[C@@H](O[C@@H]2O[C@H](C)C[C@H](N(C)Cc3ccc(NC(=O)CCCCCCC(=O)NO)cc3)[C@H]2O)[C@](C)(O)C[C@@H](C)CN(C)[C@H](C)[C@@H](O)[C@]1(C)O [AZITHROMYCINARYLALKYLHYDROXAMIC ACID]
IC50 [1]: 0.1071 µM
EC50 (DU-145): > 25 µM

Compound: CC[C@H]1OC(=O)[C@H](C)[C@@H](O)[C@H](C)[C@@H](O[C@@H]2O[C@H](C)C[C@H](N(C)Cc3ccc(-c4cn(CCCCCCCC(=O)NO)nn4)cc3)[C@H]2O)[C@](C)(O)C[C@@H](C)CN(C)[C@H](C)[C@@H](O)[C@]1(C)O
IC50 [1]: 0.0724 µM
EC50 (SK-MES-1): 4.67 µM
EC50 (DU-145): 5.68 µM
IC50 (Histone deacetylase 8): 6.78 µM
EC50 [2]: > 10 µM
EC50 (HMEC): > 10 µM
EC50 (NCI-H69): 3.99 µM

Compound: CC[C@H]1OC(=O)[C@H](C)[C@@H](O)[C@H](C)[C@@H](O[C@@H]2O[C@H](C)C[C@H](N(C)Cc3ccc(-c4cn(CCCCCCCC(=O)NO)nn4)cc3)[C@H]2O)[C@](C)(OC)C[C@@H](C)C(=O)[C@H](C)[C@@H](O)[C@]1(C)O
IC50 [1]: 0.123 µM
EC50 (SK-MES-1): 4.45 µM
EC50 (DU-145): 5.78 µM
EC50 [2]: > 10 µM
EC50 (HMEC): > 10 µM
EC50 (NCI-H69): 5.09 µM

Further lines, with some results ahead:

IC50 [1]: 0.1698 µM
Compound: CC[C@H]1OC(=O)[C@H](C)[C@@H](O[C@H]2C[C@@](C)(OC)[C@@H](O)[C@H](C)O2)[C@H](C)[C@@H](O[C@@H]2O[C@H](C)C[C@H](N(C)Cc3ccc(-c4cn(CCCCCCCCC(=O)NO)nn4)cc3)[C@H]2O)[C@](C)(OC)C[C@@H](C)C(=O)[C@H](C)[C@@H](O)[C@]1(C)O
EC50 (SK-MES-1): 7.12 µM
EC50 (DU-145): 8.14 µM
EC50 [2]: > 10 µM
EC50 (HMEC): > 10 µM
EC50 (NCI-H69): 7.29 µM

IC50 [1]: 0.1455 µM
IC50 (Histone deacetylase 8): 11.1 µM
Compound: CC[C@H]1OC(=O)[C@H](C)[C@@H](O[C@H]2C[C@@](C)(OC)[C@@H](O)[C@H](C)O2)[C@H](C)[C@@H](O[C@@H]2O[C@H](C)C[C@H](N(C)Cc3ccc(-c4cn(CCCCCCCCC(=O)NO)nn4)cc3)[C@H]2O)[C@](C)(O)C[C@@H](C)CN(C)[C@H](C)[C@@H](O)[C@]1(C)O
EC50 (SK-MES-1): 7.54 µM
EC50 (DU-145): > 10 µM
EC50 [2]: > 10 µM
EC50 (HMEC): > 10 µM
EC50 (NCI-H69): 8.45 µM

IC50 [1]: 0.0556 µM
Compound: CC[C@H]1OC(=O)[C@H](C)[C@@H](O[C@H]2C[C@@](C)(OC)[C@@H](O)[C@H](C)O2)[C@H](C)[C@@H](O[C@@H]2O[C@H](C)C[C@H](N(C)Cc3ccc(-c4cn(CCCCCCCC(=O)NO)nn4)cc3)[C@H]2O)[C@](C)(OC)C[C@@H](C)C(=O)[C@H](C)[C@@H](O)[C@]1(C)O
EC50 (SK-MES-1): 4.89 µM
EC50 (DU-145): 6.97 µM
EC50 [2]: > 10 µM
EC50 (HMEC): > 10 µM
EC50 (NCI-H69): 5.67 µM

IC50 [1]: 0.2234 µM
Compound: CC[C@H]1OC(=O)[C@H](C)[C@@H](O[C@H]2C[C@@](C)(OC)[C@@H](O)[C@H](C)O2)[C@H](C)[C@@H](O[C@@H]2O[C@H](C)C[C@H](N(C)Cc3ccc(-c4cn(CCCCCCCCCC(=O)NO)nn4)cc3)[C@H]2O)[C@](C)(OC)C[C@@H](C)C(=O)[C@H](C)[C@@H](O)[C@]1(C)O

IC50 [1]: 0.037 µM
Compound: CC[C@H]1OC(=O)[C@H](C)[C@@H](O[C@H]2C[C@@](C)(OC)[C@@H](O)[C@H](C)O2)[C@H](C)[C@@H](O[C@@H]2O[C@H](C)C[C@H](N(C)Cc3ccc(-c4cn(CCCCCC(=O)NO)nn4)cc3)[C@H]2O)[C@](C)(OC)C[C@@H](C)C(=O)[C@H](C)[C@@H](O)[C@]1(C)O
EC50 (SK-MES-1): 2.15 µM
EC50 (DU-145): 2.98 µM
EC50 [2]: > 10 µM
EC50 (HMEC): > 10 µM
EC50 (NCI-H69): 2.67 µM

— ChEMBL document CHEMBL1139366, “Non-peptide macrocyclic histone deacetylase inhibitors” (J Med Chem, 2009)
